In PMC3390648 (The Journal of Biological Chemistry, 2012):

Tests used:
[1] = system: S phase checkpoint pathway (Mec1); assay: Dependence of viability on S phase checkpoint; format: cell-based, Saccharomyces cerevisiae
Pol12 = assay: Immunoprecipitation and immunoblotting, Pol12; format: cell-based, Saccharomyces cerevisiae; conditions: diploid yeast, anti-HA beads, native cell extracts, immunoblotting
primase [2] = assay: Immunoprecipitation from yeast extracts and mass spectrometry, primase; format: cell-based, Saccharomyces cerevisiae; conditions: diploid yeast, anti-Myc beads, spectral counts
In short: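 Asynchronous diploid cultures were grown in YPD. Extracts were made from 250 ml of mid-log cells (2.5 × 10^9) with 100 mM potassium acetate. DNA was digested with 800 units of Benzonase for 30 min at 4 °C before capture on 9E10 magnetic beads. Each sample was run 1 cm into an SDS gel, cut into 10 bands, trypsin-digested and analysed by mass spectrometry.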

B subunit Pol12 = assay: Immunoprecipitation from yeast extracts and mass spectrometry, B subunit; format: cell-based, Saccharomyces cerevisiae; conditions: diploid yeast, anti-Myc beads, spectral counts
In short: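 Diploid strains grown asynchronously in YPD (1% yeast extract, 2% peptone, 40 μg/ml adenine, 2% glucose). Extracts made from 250 ml mid-log culture (2.5 × 10^9 cells) with 100 mM potassium acetate, then Benzonase-digested (800 units, 30 min, 4 °C). Tagged protein immunoprecipitated on anti-Myc (9E10) magnetic beads. Eluate run 1 cm into SDS gel, cut into 10 bands, trypsin-digested, and analysed by mass spectrometry.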

primase [3] = assay: Immunoprecipitation and immunoblotting, primase; format: cell-based, Saccharomyces cerevisiae; conditions: diploid yeast, anti-HA beads, immunoblotting
[4] = system: other replisome components; assay: Immunoprecipitation and immunoblotting, replisome components; format: cell-based, Saccharomyces cerevisiae; conditions: diploid yeast, anti-HA beads, native cell extracts, immunoblotting; relative to wild-type Pol1
B subunit = conditions: last 67 amino acids of recombinant human pol α removed; cited from earlier work
yeast cells = assay: Tetrad analysis, colony formation and growth of yeast cells; format: cell-based, Saccharomyces cerevisiae; conditions: tetrad analysis of meiotic progeny of heterozygous diploid, rich medium YPD
In short: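 Heterozygous diploids, each carrying one wild-type POL1 copy and one mutant pol1 allele (C-terminal truncation or point mutant), were sporulated. Meiotic progeny were scored by tetrad analysis for germination and colony growth. Medium was rich YPD: 1% yeast extract, 2% peptone, 40 μg/ml adenine, 2% glucose as sole carbon source.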

Row | Molecule | dependence for survival on checkpoint kinases ([1]; Mec1 and Rad53, data not shown) | survival in combination with mec1Δ ([1]; pol1-F1463A combined with mec1Δ (SML1 deleted)) | dependence of viability on checkpoint kinase ([1]; sml1Δ mec1Δ background) | association with Pol12 (Pol12) | co-purification with primase (primase [2]) | association with B subunit Pol12 (B subunit Pol12) | interaction with primase, native cell extracts (primase [3]; native extracts) | interaction with primase, formaldehyde-treated cells (primase [3]; cells treated with 1% formaldehyde, 25 min, 24 °C) | co-purification with other replisome components [4] | interaction with the B subunit (B subunit) | colony formation / viability and growth (yeast cells)
1 | Pol1-F1463A (protein, left off: 9MYC, end not stated, kept) MSSKSEKLEKLRKLQAARNGTSIDDYEGDESDGDRIYDEIDEKEYRARKRQELLHDDFVVDDDGVGYVDRGVEEDWREVDNSSSDEDTGNLASKDSKRKKNIKREKDHQITDMLRTQHSKSTLLAHAKKSQKKSIPIDNFDDILGEFESGEVEKPNILLPSKLRENLNSSPTSEFKSSIKRVNGNDESSHDAGISKKVKIDPDSSTDKYLEIESSPLKLQSRKLRYANDVQDLLDDVENSPVVATKRQNVLQDTLLANPPSAQSLADEEDDEDSDEDIILKRRTMRSVTTTRRVNIDSRSNPSTSPFVTAPGTPIGIKGLTPSKSLQSNTDVATLAVNVKKEDVVDPETDTFQMFWLDYCEVNNTLILFGKVKLKDDNCVSAMVQINGLCRELFFLPREGKTPTDIHEEIIPLLMDKYGLDNIRAKPQKMKYSFELPDIPSESDYLKVLLPYQTPKSSRDTIPSDLSSDTFYHVFGGNSNIFESFVIQNRIMGPCWLDIKGADFNSIRNASHCAVEVSVDKPQNITPTTTKTMPNLRCLSLSIQTLMNPKENKQEIVSITLSAYRNISLDSPIPENIKPDDLCTLVRPPQSTSFPLGLAALAKQKLPGRVRLFNNEKAMLSCFCAMLKVEDPDVIIGHRLQNVYLDVLAHRMHDLNIPTFSSIGRRLRRTWPEKFGRGNSNMNHFFISDICSGRLICDIANEMGQSLTPKCQSWDLSEMYQVTCEKEHKPLDIDYQNPQYQNDVNSMTMALQENITNCMISAEVSYRIQLLTLTKQLTNLAGNAWAQTLGGTRAGRNEYILLHEFSRNGFIVPDKEGNRSRAQKQRQNEENADAPVNSKKAKYQGGLVFEPEKGLHKNYVLVMDFNSLYPSIIQEFNICFTTVDRNKEDIDELPSVPPSEVDQGVLPRLLANLVDRRREVKKVMKTETDPHKRVQCDIRQQALKLTANSMYGCLGYVNSRFYAKPLAMLVTNKGREILMNTRQLAESMNLLVVYGDTDSVMIDTGCDNYADAIKIGLGFKRLVNERYRLLEIDIDNVFKKLLLHAKKKYAALTVNLDKNGNGTTVLEVKGLDMKRREFCPLSRDVSIHVLNTILSDKDPEEALQEVYDYLEDIRIKVETNNIRIDKYKINMKLSKDPKAYPGGKNMPAVQVALRMRKAGRVVKAGSVITFVITKQDEIDNAADTPALSVAERAHALNEVMIKSNNLIPDPQYYLEKQIFAPVERLLERIDSFNVVRLSEALGLDSKKYFRREGGNNNGEDINNLQPLETTITDVERFKDTVTLELSCPSCDKRFPFGGIVSSNYYRVSYNGLQCKHCEQLFTPLQLTSQIEHSIRAHISLYYAGWLQCDDSTCGIVTRQVSVFGKRCLNDGCTGVMRYKYSDKQLYNQLLYFDSLFDCEKNKKQELKPIYLPDDLDYPKEQLTESSIKALTEQNRELMETGRSVVQKYLNDCGRRYVDMTSIADFMLN | dependence for survival on the checkpoint kinases Mec1 and Rad53 | die after a couple of rounds of cell division | completely dependent upon the Mec1 checkpoint kinase | all associated equally well with Pol12 | neither of the mutated alleles of Pol1 co-purified with primase | as efficiently as wild-type Pol1 | neither of the mutated forms interacted with primase | neither of the mutated forms interacted with primase | slightly weaker than for wild-type Pol1 |  | 
2 | truncated protein: recombinant form of human pol α with the last 67 amino acids removed (protein, UniProt P09884 1-1395, looked up, fragment) MAPVHGDDSLSDSGSFVSSRARREKKSKKGRQEALERLKKAKAGEKYKYEVEDFTGVYEEVDEEQYSKLVQARQDDDWIVDDDGIGYVEDGREIFDDDLEDDALDADEKGKDGKARNKDKRNVKKLAVTKPNNIKSMFIACAGKKTADKAVDLSKDGLLGDILQDLNTETPQITPPPVMILKKKRSIGASPNPFSVHTATAVPSGKIASPVSRKEPPLTPVPLKRAEFAGDDVQVESTEEEQESGAMEFEDGDFDEPMEVEEVDLEPMAAKAWDKESEPAEEVKQEADSGKGTVSYLGSFLPDVSCWDIDQEGDSSFSVQEVQVDSSHLPLVKGADEEQVFHFYWLDAYEDQYNQPGVVFLFGKVWIESAETHVSCCVMVKNIERTLYFLPREMKIDLNTGKETGTPISMKDVYEEFDEKIATKYKIMKFKSKPVEKNYAFEIPDVPEKSEYLEVKYSAEMPQLPQDLKGETFSHVFGTNTSSLELFLMNRKIKGPCWLEVKSPQLLNQPVSWCKVEAMALKPDLVNVIKDVSPPPLVVMAFSMKTMQNAKNHQNEIIAMAALVHHSFALDKAAPKPPFQSHFCVVSKPKDCIFPYAFKEVIEKKNVKVEVAATERTLLGFFLAKVHKIDPDIIVGHNIYGFELEVLLQRINVCKAPHWSKIGRLKRSNMPKLGGRSGFGERNATCGRMICDVEISAKELIRCKSYHLSELVQQILKTERVVIPMENIQNMYSESSQLLYLLEHTWKDAKFILQIMCELNVLPLALQITNIAGNIMSRTLMGGRSERNEFLLLHAFYENNYIVPDKQIFRKPQQKLGDEDEEIDGDTNKYKKGRKKAAYAGGLVLDPKVGFYDKFILLLDFNSLYPSIIQEFNICFTTVQRVASEAQKVTEDGEQEQIPELPDPSLEMGILPREIRKLVERRKQVKQLMKQQDLNPDLILQYDIRQKALKLTANSMYGCLGFSYSRFYAKPLAALVTYKGREILMHTKEMVQKMNLEVIYGDTDSIMINTNSTNLEEVFKLGNKVKSEVNKLYKLLEIDIDGVFKSLLLLKKKKYAALVVEPTSDGNYVTKQELKGLDIVRRDWCDLAKDTGNFVIGQILSDQSRDTIVENIQKRLIEIGENVLNGSVPVSQFEINKALTKDPQDYPDKKSLPHVHVALWINSQGGRKVKAGDTVSYVICQDGSNLTASQRAYAPEQLQKQDNLTIDTQYYLAQQIHPVVARICEPIDGIDAVLIATWLGLDPTQFRVHHYHKDEENDALLGGPAQLTDEEKYRDCERFKCPCPTCGTENIYDNVFDGSGTDMEPSLYRCSNIDCKASPLTFTVQLSNKLIMDIRRFIKKYYDGWLICEEPTCRNRTRHLPLQFSRTGPLCPACMKATLQPEYSDKSLYTQLCFY |  |  |  |  |  |  |  |  |  | abolished interaction with the B subunit | 
3 | Pol1 1–1452: Pol1 allele with the sequence encoding the last 16 amino acids removed (protein, left off: 9MYC, end not stated, kept) MSSKSEKLEKLRKLQAARNGTSIDDYEGDESDGDRIYDEIDEKEYRARKRQELLHDDFVVDDDGVGYVDRGVEEDWREVDNSSSDEDTGNLASKDSKRKKNIKREKDHQITDMLRTQHSKSTLLAHAKKSQKKSIPIDNFDDILGEFESGEVEKPNILLPSKLRENLNSSPTSEFKSSIKRVNGNDESSHDAGISKKVKIDPDSSTDKYLEIESSPLKLQSRKLRYANDVQDLLDDVENSPVVATKRQNVLQDTLLANPPSAQSLADEEDDEDSDEDIILKRRTMRSVTTTRRVNIDSRSNPSTSPFVTAPGTPIGIKGLTPSKSLQSNTDVATLAVNVKKEDVVDPETDTFQMFWLDYCEVNNTLILFGKVKLKDDNCVSAMVQINGLCRELFFLPREGKTPTDIHEEIIPLLMDKYGLDNIRAKPQKMKYSFELPDIPSESDYLKVLLPYQTPKSSRDTIPSDLSSDTFYHVFGGNSNIFESFVIQNRIMGPCWLDIKGADFNSIRNASHCAVEVSVDKPQNITPTTTKTMPNLRCLSLSIQTLMNPKENKQEIVSITLSAYRNISLDSPIPENIKPDDLCTLVRPPQSTSFPLGLAALAKQKLPGRVRLFNNEKAMLSCFCAMLKVEDPDVIIGHRLQNVYLDVLAHRMHDLNIPTFSSIGRRLRRTWPEKFGRGNSNMNHFFISDICSGRLICDIANEMGQSLTPKCQSWDLSEMYQVTCEKEHKPLDIDYQNPQYQNDVNSMTMALQENITNCMISAEVSYRIQLLTLTKQLTNLAGNAWAQTLGGTRAGRNEYILLHEFSRNGFIVPDKEGNRSRAQKQRQNEENADAPVNSKKAKYQGGLVFEPEKGLHKNYVLVMDFNSLYPSIIQEFNICFTTVDRNKEDIDELPSVPPSEVDQGVLPRLLANLVDRRREVKKVMKTETDPHKRVQCDIRQQALKLTANSMYGCLGYVNSRFYAKPLAMLVTNKGREILMNTRQLAESMNLLVVYGDTDSVMIDTGCDNYADAIKIGLGFKRLVNERYRLLEIDIDNVFKKLLLHAKKKYAALTVNLDKNGNGTTVLEVKGLDMKRREFCPLSRDVSIHVLNTILSDKDPEEALQEVYDYLEDIRIKVETNNIRIDKYKINMKLSKDPKAYPGGKNMPAVQVALRMRKAGRVVKAGSVITFVITKQDEIDNAADTPALSVAERAHALNEVMIKSNNLIPDPQYYLEKQIFAPVERLLERIDSFNVVRLSEALGLDSKKYFRREGGNNNGEDINNLQPLETTITDVERFKDTVTLELSCPSCDKRFPFGGIVSSNYYRVSYNGLQCKHCEQLFTPLQLTSQIEHSIRAHISLYYAGWLQCDDSTCGIVTRQVSVFGKRCLNDGCTGVMRYKYSDKQLYNQLLYFDSLFDCEKNKKQELKPIYLPDDLDYPKEQLTESSIKALTEQNRELMETGRSVVQKYLNDC |  |  |  | all associated equally well with Pol12 |  | as efficiently as wild-type Pol1 |  |  |  |  | not able to form colonies
